Here are results for 19 molecules from ChEMBL document CHEMBL2150889, “Azetidinyl oxadiazoles as potent mGluR5 positive allosteric modulators” (Bioorg Med Chem Lett, 2012).

≈ marks a conversion by molar mass, not a printed value. Where only a bound is given, the exact number is not on record here.

Data set [1] concerns the target T1, Metabotropic glutamate receptor 5 (Homo sapiens, UniProt P41594). Briefly: Negative allosteric modulation of human mGluR5 expressed in recombinant HEK293 cells by FLIPR assay. The data set is classed as cell-based. To be noted: for inhibition: concentration not given here. The method, boiled down:
(§1)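 HEK293 cells recombinantly expressing human mGluR5 were seeded at 2×10^4 cells/well on poly-D-lysine. They were incubated overnight at 37 °C in glutamate/glutamine-free medium, then loaded for 1 h at 37 °C with calcium 5 dye containing 3 U/ml glutamic pyruvic transaminase and 3 mM sodium pyruvate. Calcium flux was read by FLIPR.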

Data set [2] can be described thus: Solubility of the compound in potassium phosphate buffer after 4 hrs by UPLC analysis. The class given is physicochemical. The method, boiled down: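 DMSO stock of compound (300 μL) was diluted with 2 × 200 μL of 25 mM potassium phosphate buffer. The mixture was shaken on a titer plate shaker for 4 h.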
Data set [3] has as its target T1, Metabotropic glutamate receptor 5. Briefly: Positive allosteric modulation of human mGluR5 expressed in recombinant HEK293 cells by FLIPR assay. The data set is classed as cell-based. The method, boiled down: as §1
The nature of data set [4]: Drug uptake in rat brain at 10 mg/kg, po after 1 hr. The data set is classed as ADME, organism-based. Details: dose 10 mg/kg, route oral. To be noted: read-out: Drug uptake. The method, boiled down: (§2)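 Rats got a single 10 mg/kg oral dose (n = 2 animals). Brain and plasma were sampled at 1 h. Concentrations were measured by HPLC-tandem MS and averaged values reported. Brain/plasma ratio is brain level (ng/g) divided by plasma level (ng/mL).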

Data set [5] is described as follows: Plasma concentration in rat at 10 mg/kg, po after 1 hr. The data set is classed as ADME, organism-based. Also on record: dose 10 mg/kg, route oral. A digest of the protocol: as §2
In data set [6] the test system is Liver microsomes. Briefly: Intrinsic clearance in human liver microsomes. The data set is classed as ADME, Microsome. The method, boiled down: (§3)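 Intrinsic clearance was determined by the Obach method. Liver blood flow was taken as 1.5 L/min for human and 20 mL/min for rat. Human values are expressed in L/min and rat values in mL/min.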
For orientation: Liver microsomes are a subcellular fraction often used to study metabolism.

Data set [7] is described as follows: Ratio of drug level in brain to plasma of rat at 10 mg/kg, po after 1 hr. The class given is ADME, organism-based. Also on record: dose 10 mg/kg, route oral. The conditions noted are these: brain and plasma, read-out: BPR. The method, boiled down:
as §2

A short description of data set [8]: Plasma protein binding in rat. The conditions noted are these: read-out: PPB (converted). The data set is classed as ADME, cell-free.
Data set [9] deals with Liver microsomes. Briefly: Intrinsic clearance in rat liver microsomes. The data set is classed as ADME, Microsome. A digest of the protocol:
as §3

Data set [10] in a line: Plasma protein binding in human. The data set is classed as ADME, cell-free. The conditions noted are these: read-out: PPB (converted).
The target of data set [11] is T1, Metabotropic glutamate receptor 5. Briefly: Binding affinity to human mGluR5 expressed in recombinant HEK293 cells by radiolabeled assay. The class given is cell-based.
Target sequence in this assay (P41594 21-1212 limits assumed): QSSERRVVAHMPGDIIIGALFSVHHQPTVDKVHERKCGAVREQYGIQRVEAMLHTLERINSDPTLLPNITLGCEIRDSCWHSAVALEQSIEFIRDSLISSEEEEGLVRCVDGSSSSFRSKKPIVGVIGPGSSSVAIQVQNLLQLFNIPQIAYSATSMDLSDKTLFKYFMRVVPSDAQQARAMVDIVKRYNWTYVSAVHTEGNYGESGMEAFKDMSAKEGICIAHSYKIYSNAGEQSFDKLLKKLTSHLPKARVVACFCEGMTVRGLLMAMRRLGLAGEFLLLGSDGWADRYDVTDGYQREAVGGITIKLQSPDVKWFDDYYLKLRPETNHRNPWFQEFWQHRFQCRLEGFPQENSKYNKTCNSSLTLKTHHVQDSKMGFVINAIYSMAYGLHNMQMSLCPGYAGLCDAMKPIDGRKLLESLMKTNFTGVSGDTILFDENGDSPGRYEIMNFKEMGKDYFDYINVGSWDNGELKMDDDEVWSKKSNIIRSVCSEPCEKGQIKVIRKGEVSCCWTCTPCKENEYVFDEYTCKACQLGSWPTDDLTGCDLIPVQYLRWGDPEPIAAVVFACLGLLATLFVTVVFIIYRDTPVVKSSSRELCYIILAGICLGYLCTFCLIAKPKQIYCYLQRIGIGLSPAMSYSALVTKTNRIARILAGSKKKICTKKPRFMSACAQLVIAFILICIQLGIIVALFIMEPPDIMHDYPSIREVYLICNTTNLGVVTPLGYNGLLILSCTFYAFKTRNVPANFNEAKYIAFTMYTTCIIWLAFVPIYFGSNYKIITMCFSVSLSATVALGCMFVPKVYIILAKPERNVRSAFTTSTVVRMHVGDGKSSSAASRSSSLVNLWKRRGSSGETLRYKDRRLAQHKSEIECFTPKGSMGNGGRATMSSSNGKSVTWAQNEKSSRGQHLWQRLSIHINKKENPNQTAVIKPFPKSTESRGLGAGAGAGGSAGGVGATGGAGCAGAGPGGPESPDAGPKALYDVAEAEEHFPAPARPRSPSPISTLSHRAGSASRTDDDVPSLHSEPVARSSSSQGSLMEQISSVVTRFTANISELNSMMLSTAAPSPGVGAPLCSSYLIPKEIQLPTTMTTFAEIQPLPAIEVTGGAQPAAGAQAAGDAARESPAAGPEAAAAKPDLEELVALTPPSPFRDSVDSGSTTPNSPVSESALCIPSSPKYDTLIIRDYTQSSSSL

As usually defined, the IC50 is the concentration at which inhibition is half-maximal. In general, inhibition refers to the percentage by which the read-out fell short of the control. The term solubility denotes the dissolved amount per volume that the medium holds. The EC50 is the concentration at which the effect is half-maximal. One may read the Emax as the size of the effect at its maximum, as opposed to the concentration needed. With `O=C(c1ccc(F)cc1)N1CC(c2nc(-c3cccc(Cl)c3)no2)C1`, in [1], the IC50 was found to be 4 µM and the inhibition was found to be 60%. In [2], this molecule gave a solubility at 4 h of 47 µM (≈ 16.8 µg/mL). In data set [3], the EC50 was over 10 µM and the Emax is -12%.
On to `O=C([C@H]1CC2CCC1C2)N1CC(c2nc(-c3cccc(F)c3)no2)C1` (some centres not stated), for which the figures for the concentration at 1 h in [4] and in data set [5] were 84 ng/g and 36 ng/mL, respectively. Also, the CLH with Liver microsomes [6] was 59 L/min; in the data set on Liver microsomes [9], 16 mL/min. The same molecule came in with a solubility at 4 h in [2] of 54 µM (≈ 18.4 µg/mL). Further, the Kp at 1 h in [7] is 2.33. In addition, the results for the fraction unbound in data set [8] and in data set [10] were 0.008 and 0.007, respectively. In [3], the EC50 worked out at 0.072 µM. Also, the Emax in data set [3] came to 140%.
Take `CC1CCCCC1C(=O)N1CC(c2nc(-c3cccc(F)c3)no2)C1` (configuration not stated): in [1], the half-inhibitory concentration (IC50) was over 10 µM. The CLH was found to be 1.6 L/min in the data set with Liver microsomes [6] and 13 mL/min in the data set with Liver microsomes [9]. The molecule also came in with a solubility at 4 h in data set [2] of 180 µM (≈ 61.8 µg/mL). Also, the figures for the fraction unbound in data set [8] and in data set [10] were 0.055 and 0.034, respectively. For the same molecule, the Activity in [3] stood at 48%. In addition, the EC50 in [3] amounted to 0.54 µM. Besides, the Emax in [3] is 87%.
Take `Cc1cccc(-c2noc(C3CN(C(=O)c4cccc(F)c4)C3)n2)c1`: in data set [1], the IC50 worked out at 2.1 µM and the inhibition turned out to be 62%. In data set [3], the EC50 was over 10 µM and the Emax is 15%.
As to `O=C(C1CCCCC1)N1CC(c2nc(-c3cccc(Cl)c3)no2)C1`, the IC50 in data set [1] is over 10 µM. In data set [3], the Activity was 35%, the EC50 was determined as 0.52 µM and the Emax worked out at 43%.
In the case of `O=C(N1CCC(F)CC1)N1CC(c2nc(-c3cccc(Cl)c3)no2)C1`, in [1], the IC50 was over 10 µM. Also, in [3], the Activity was 61%, the EC50 was found to be 0.99 µM and the Emax was 41%.
For `CC1CCC(C(=O)N2CC(c3nc(-c4cccc(F)c4)no3)C2)CC1` (configuration not stated), in that order: over 10 µM, 11%, 2.2 µM and 47%.
For the molecule `CC1CCCN(C(=O)N2CC(c3nc(-c4cccc(Cl)c4)no3)C2)C1` (configuration not stated), in data set [1], the IC50 was found to be 3.4 µM and the inhibition is 69%. For the same molecule, in [3], the EC50 is over 10 µM and the Emax was 6%.
As for `CC1CCCC(C(=O)N2CC(c3nc(-c4cccc(Cl)c4)no3)C2)C1` (configuration not stated), the IC50 in data set [1] was over 10 µM. Also, in data set [3], the Activity was determined as 34%, the EC50 worked out at 0.41 µM and the Emax is 53%.
For `Cc1cccc(-c2noc(C3CN(C(=O)C4CCC(C)CC4)C3)n2)c1` (configuration not stated), in that order: over 10 µM, 49%, 0.97 µM and 68%.
`O=C(c1cccc(F)c1)N1CC(c2nc(-c3cccc(Cl)c3)no2)C1`: in [1], the IC50 is 0.78 µM and the inhibition turned out to be 87%. Also, in data set [3], the EC50 is over 10 µM and the Emax was -12%.
For the molecule `O=C(c1ccc(Cl)cc1)N1CC(c2nc(-c3cccc(F)c3)no2)C1`, the IC50 in data set [1] is over 10 µM. Further, in data set [3], the Activity came to 82%, the EC50 turned out to be 2.5 µM and the Emax is 62%.
In the case of `O=C(c1ccccc1F)N1CC[C@H]1c1nc(-c2cccc(F)c2)no1`, in [1], the IC50 turned out to be 0.92 µM and the inhibition was 68%. Also, in [3], the EC50 was over 10 µM and the Emax was 57%.
`O=C(C1CCC(F)(F)CC1)N1CC(c2nc(-c3cccc(Cl)c3)no2)C1`: the results for the Activity in [11] and in data set [3] were 3.8 µM and 3%, respectively. In addition, in data set [1], the IC50 is over 10 µM. For the same molecule, the concentration at 1 h in [4] came out at 280 ng/g; in data set [5], 160 ng/mL. Also, the CLH in the data set on Liver microsomes [6] was found to be 0.9 L/min; with Liver microsomes [9] it was 24 mL/min. Further, the solubility at 4 h in data set [2] was 130 µM (≈ 49.6 µg/mL). Further, in [7], the Kp at 1 h was found to be 1.75. Moreover, the fraction unbound was 0.031 in data set [8] and 0.013 in [10]. Moreover, the EC50 in [3] was found to be 0.18 µM. Also, the Emax in data set [3] came out at 75%.
With `O=S(=O)(c1ccc(Cl)cc1)N1CC(c2nc(-c3cccc(Cl)c3)no2)C1`, in data set [1], the IC50 came to 0.17 µM and the inhibition was determined as 79%. Further, in data set [3], the EC50 was over 10 µM and the Emax was determined as 7%.
For `Cc1cccc(-c2noc(C3CN(C(=O)c4ccccc4F)C3)n2)c1`, in that order: 1.4 µM, 64%, over 10 µM and 5%.
As to `O=S(=O)(c1ccc(F)cc1)N1CC(c2nc(-c3cccc(Cl)c3)no2)C1`, in [1], the IC50 worked out at 0.13 µM and the inhibition amounted to 85%. For the same molecule, in [3], the EC50 is over 10 µM and the Emax is -7%.
`O=C(c1ccc(F)cc1)N1CC(c2nc(-c3cccc(F)c3)no2)C1`: the IC50 in [1] is over 10 µM. Moreover, in data set [3], the Activity was determined as 6%, the concentration for a half-maximal effect (EC50) was determined as 2.4 µM and the Emax is 40%.
As to `O=C(c1ccccc1F)N1CC(c2nc(-c3cccc(Cl)c3)no2)C1`, in data set [1], the IC50 came out at 0.67 µM and the inhibition is 86%. Also, in data set [3], the EC50 was over 10 µM and the Emax was -12%.
